For 31 compounds, IC50 results are on record in ChEMBL document CHEMBL1158621, “Tricyclic sulfones as orally active gamma-secretase inhibitors: synthesis and structure-activity relationship studies” (Bioorg Med Chem Lett, 2010).

Broadly, the IC50 is the midpoint of a concentration-inhibition curve.

Type in all cases: cell-based
Assay [1] can be described thus: Inhibition of gamma-secretase-mediated cleavage of human APP Swedish and London mutation expressed in HEK293 cell membrane.
Assay [2] can be described thus: Inhibition of gamma-secretase-mediated cleavage of human APP Swedish and London mutation expressed in HEK293 cells assessed as reduction in amyloid beta42 production after 4 hrs by ECL technology.
A short description of assay [3]: Inhibition of gamma-secretase-mediated cleavage of human APP Swedish and London mutation expressed in HEK293 cells assessed as reduction in amyloid beta40 production after 4 hrs by ECL technology. The gist of the method: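 HEK293 cells expressing human APP with Swedish and London mutations were given fresh medium and incubated with inhibitor for 4 h. Ab40 was measured in 10 microliters of conditioned medium by ECL. Values are means of n = 2.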

For the compound `CN(C)S(=O)(=O)NC[C@@H]1CCC[C@@]2(S(=O)(=O)c3ccc(C(F)(F)F)cc3)c3c(F)ccc(F)c3OC[C@@H]12`, the IC50 in assay [1] was determined as 0.0068 µM; in assay [2], 0.0054 µM; in assay [3], 0.0127 µM.

Consider `O=S(=O)(NC[C@@H]1CCC[C@@]2(S(=O)(=O)c3ccc(Cl)cc3)c3c(F)ccc(F)c3OC[C@@H]12)N1CCCC1`, for which the IC50 is 0.0033 µM in assay [1], 0.003 µM in assay [2] and 0.005 µM in assay [3].

As to `NS(=O)(=O)NC[C@@H]1CCC[C@@]2(S(=O)(=O)c3ccc(C(F)(F)F)cc3)c3c(F)ccc(F)c3OC[C@@H]12`, the IC50 in assay [1] turned out to be 0.0187 µM; in assay [2], 0.004 µM; in assay [3], 0.006 µM.

Regarding `O=S(=O)(NC[C@@H]1CCC[C@@]2(S(=O)(=O)c3ccc(Cl)cc3)c3c(F)ccc(F)c3OC[C@@H]12)c1c(F)cccc1F`, the half-maximal inhibitory concentration (IC50) came to 0.013 µM in assay [1], 0.017 µM in assay [2] and 0.032 µM in assay [3].

In assay [1], `O=S1(=O)NCCN1C[C@@H]1CCC[C@@]2(S(=O)(=O)c3ccc(C(F)(F)F)cc3)c3c(F)ccc(F)c3OC[C@@H]12` came in with an IC50 of 0.0377 µM.

Regarding `CCN(C[C@@H]1CCC[C@@]2(S(=O)(=O)c3ccc(C(F)(F)F)cc3)c3c(F)ccc(F)c3OC[C@@H]12)S(=O)(=O)C1CC1`, the figures for the IC50 in assay [1], in assay [2] and in assay [3] were 0.083 µM, 0.021 µM and 0.0467 µM, respectively.

As for `CCN(C[C@@H]1CCC[C@@]2(S(=O)(=O)c3ccc(C(F)(F)F)cc3)c3c(F)ccc(F)c3OC[C@@H]12)S(C)(=O)=O`, the 50% inhibitory concentration (IC50) came to 0.034 µM in assay [1], 0.0074 µM in assay [2] and 0.0185 µM in assay [3].

Take `CS(=O)(=O)N(C[C@@H]1CCC[C@@]2(S(=O)(=O)c3ccc(C(F)(F)F)cc3)c3c(F)ccc(F)c3OC[C@@H]12)C1CC1`: the concentration for half-maximal inhibition (IC50) in assay [1] came to 0.0058 µM; in assay [2] it was 0.006 µM; in assay [3], 0.009 µM.

For `CCCCS(=O)(=O)NC[C@@H]1CCC[C@@]2(S(=O)(=O)c3ccc(Cl)cc3)c3c(F)ccc(F)c3OC[C@@H]12`, the values for the IC50 in assay [1], in assay [2] and in assay [3] were 0.013 µM, 0.013 µM and 0.029 µM, respectively.

On to `O=S(=O)(N(C[C@@H]1CCC[C@@]2(S(=O)(=O)c3ccc(C(F)(F)F)cc3)c3c(F)ccc(F)c3OC[C@@H]12)C1CC1)C(F)(F)F`, for which the values for the IC50 in assay [1], in assay [2] and in assay [3] were 0.0353 µM, 0.0142 µM and 0.0153 µM, respectively.

For `CCN(CC)S(=O)(=O)NC[C@@H]1CCC[C@@]2(S(=O)(=O)c3ccc(Cl)cc3)c3c(F)ccc(F)c3OC[C@@H]12`, the IC50 in assay [1] was 0.009 µM; in assay [2] it was 0.003 µM; in assay [3] it was 0.006 µM.

For `CCN(C[C@@H]1CCC[C@@]2(S(=O)(=O)c3ccc(Cl)cc3)c3c(F)ccc(F)c3OC[C@@H]12)S(=O)(=O)CC`, the values for the IC50 in assay [1], in assay [2] and in assay [3] were 0.016 µM, 0.007 µM and 0.015 µM, respectively.

As to `CCS(=O)(=O)NC[C@@H]1CCC[C@@]2(S(=O)(=O)c3ccc(Cl)cc3)c3c(F)ccc(F)c3OC[C@@H]12`, the IC50 came out at 0.0016 µM in assay [1], 0.002 µM in assay [2] and 0.004 µM in assay [3].

As to `O=S1(=O)CCCN1C[C@@H]1CCC[C@@]2(S(=O)(=O)c3ccc(C(F)(F)F)cc3)c3c(F)ccc(F)c3OC[C@@H]12`, the values for the IC50 in assay [1], in assay [2] and in assay [3] were 0.09 µM, 0.025 µM and 0.072 µM, respectively.

For `O=S(=O)(NC[C@@H]1CCC[C@@]2(S(=O)(=O)c3ccc(Cl)cc3)c3c(F)ccc(F)c3OC[C@@H]12)N1CCCCC1`, the IC50 in assay [1] was 0.006 µM; in assay [2] it was 0.011 µM; in assay [3], 0.019 µM.

As to `O=S(=O)(NC[C@@H]1CCC[C@@]2(S(=O)(=O)c3ccc(Cl)cc3)c3c(F)ccc(F)c3OC[C@@H]12)N1CCOCC1`, the concentration for half-maximal inhibition (IC50) in assay [1] was 0.0034 µM; in assay [2] it was 0.003 µM; in assay [3], 0.006 µM.

As to `O=S(=O)(NC[C@@H]1CCC[C@@]2(S(=O)(=O)c3ccc(C(F)(F)F)cc3)c3c(F)ccc(F)c3OC[C@@H]12)C1CC1`, the half-inhibitory concentration (IC50) was found to be 0.0197 µM in assay [1], 0.0063 µM in assay [2] and 0.0175 µM in assay [3].

For the compound `NS(=O)(=O)NC[C@@H]1CCC[C@@]2(S(=O)(=O)c3ccc(Cl)cc3)c3c(F)ccc(F)c3OC[C@@H]12`, the values for the half-inhibitory concentration (IC50) in assay [1], in assay [2] and in assay [3] were 0.002 µM, 0.001 µM and 0.001 µM, respectively.

On to `O=S(=O)(NC[C@@H]1CCC[C@@]2(S(=O)(=O)c3ccc(Cl)cc3)c3c(F)ccc(F)c3OC[C@@H]12)c1cccs1`, for which the IC50 is 0.0167 µM in assay [1], 0.018 µM in assay [2] and 0.045 µM in assay [3].

In the case of `CCN(C[C@@H]1CCC[C@@]2(S(=O)(=O)c3ccc(C(F)(F)F)cc3)c3c(F)ccc(F)c3OC[C@@H]12)S(=O)(=O)C(F)(F)F`, the half-inhibitory concentration (IC50) in assay [1] amounted to 0.097 µM; in assay [2], 0.021 µM; in assay [3] it was 0.042 µM.

For the compound `CCS(=O)(=O)N(C[C@@H]1CCC[C@@]2(S(=O)(=O)c3ccc(C(F)(F)F)cc3)c3c(F)ccc(F)c3OC[C@@H]12)C1CC1`, the IC50 in assay [1] came out at 0.028 µM; in assay [2] it was 0.0142 µM; in assay [3] it was 0.0295 µM.

Regarding `CN1CCN(C[C@@H]2CCC[C@@]3(S(=O)(=O)c4ccc(C(F)(F)F)cc4)c4c(F)ccc(F)c4OC[C@@H]23)S1(=O)=O`, the half-maximal inhibitory concentration (IC50) was 0.068 µM in assay [1], 0.013 µM in assay [2] and 0.023 µM in assay [3].

For the compound `CS(=O)(=O)N(C[C@@H]1CCC[C@@]2(S(=O)(=O)c3ccc(Cl)cc3)c3c(F)ccc(F)c3OC[C@@H]12)C1CC1`, the IC50 in assay [1] worked out at 0.0033 µM; in assay [2] it was 0.004 µM; in assay [3] it was 0.006 µM.

On to `CCN(C[C@@H]1CCC[C@@]2(S(=O)(=O)c3ccc(Cl)cc3)c3c(F)ccc(F)c3OC[C@@H]12)S(C)(=O)=O`, for which the results for the half-inhibitory concentration (IC50) in assay [1], in assay [2] and in assay [3] were 0.0055 µM, 0.005 µM and 0.012 µM, respectively.

Take `O=S(=O)(CC(F)(F)F)NC[C@@H]1CCC[C@@]2(S(=O)(=O)c3ccc(C(F)(F)F)cc3)c3c(F)ccc(F)c3OC[C@@H]12`: the IC50 in assay [1] was found to be 0.025 µM; in assay [2], 0.008 µM; in assay [3], 0.0227 µM.

As for `CC(C)S(=O)(=O)NC[C@@H]1CCC[C@@]2(S(=O)(=O)c3ccc(Cl)cc3)c3c(F)ccc(F)c3OC[C@@H]12`, the IC50 in assay [1] came out at 0.0052 µM; in assay [2], 0.005 µM; in assay [3] it was 0.012 µM.

Regarding `O=S(=O)(CC(F)(F)F)NC[C@@H]1CCC[C@@]2(S(=O)(=O)c3ccc(Cl)cc3)c3c(F)ccc(F)c3OC[C@@H]12`, the IC50 in assay [1] was 0.0078 µM; in assay [2], 0.004 µM; in assay [3], 0.016 µM.

In the case of `O=S(=O)(NC[C@@H]1CCC[C@@]2(S(=O)(=O)c3ccc(Cl)cc3)c3c(F)ccc(F)c3OC[C@@H]12)c1ccccc1`, the IC50 in assay [1] worked out at 0.061 µM; in assay [2], 0.046 µM; in assay [3], 0.128 µM.

On to `CCCS(=O)(=O)NC[C@@H]1CCC[C@@]2(S(=O)(=O)c3ccc(Cl)cc3)c3c(F)ccc(F)c3OC[C@@H]12`, for which the 50% inhibitory concentration (IC50) in assay [1] came to 0.0055 µM; in assay [2], 0.006 µM; in assay [3], 0.012 µM.

As for `CN(C)S(=O)(=O)NC[C@@H]1CCC[C@@]2(S(=O)(=O)c3ccc(Cl)cc3)c3c(F)ccc(F)c3OC[C@@H]12`, the figures for the 50% inhibitory concentration (IC50) in assay [1], in assay [2] and in assay [3] were 0.0027 µM, 0.001 µM and 0.002 µM, respectively.

In assay [1], `O=S1(=O)CCCCN1C[C@@H]1CCC[C@@]2(S(=O)(=O)c3ccc(C(F)(F)F)cc3)c3c(F)ccc(F)c3OC[C@@H]12` showed an IC50 of 0.122 µM.
